Reference: ChEMBL document CHEMBL4177770, “Discovery of MK-6169, a Potent Pan-Genotype Hepatitis C Virus NS5A Inhibitor with Optimized Activity against Common Resistance-Associated Substitutions” (J Med Chem, 2018)

Columns and labels:
[1] = test system: NS3 (Hepatitis C virus), A3EZJ3 [R155K,V36M]; test: Inhibition of NS3 R155K/V36M double mutant in HCV genotype 1a infected in HuH7 replicon cells assessed as decrease in viral replication after 3 days by RT-PCR method; format: cell-based; settings: Hepatitis C virus subtype 1a
[2] = target: T1, Nonstructural protein 5A (Hepatitis C virus) (UniProt Q5L478); test: Inhibition of NS5A L31V mutant in HCV genotype 3a infected in HuH7 replicon cells assessed as decrease in viral replication after 3 days by RT-PCR method; format: cell-based; settings: Hepatitis C virus subtype 3a
T1 sequence (whole entry): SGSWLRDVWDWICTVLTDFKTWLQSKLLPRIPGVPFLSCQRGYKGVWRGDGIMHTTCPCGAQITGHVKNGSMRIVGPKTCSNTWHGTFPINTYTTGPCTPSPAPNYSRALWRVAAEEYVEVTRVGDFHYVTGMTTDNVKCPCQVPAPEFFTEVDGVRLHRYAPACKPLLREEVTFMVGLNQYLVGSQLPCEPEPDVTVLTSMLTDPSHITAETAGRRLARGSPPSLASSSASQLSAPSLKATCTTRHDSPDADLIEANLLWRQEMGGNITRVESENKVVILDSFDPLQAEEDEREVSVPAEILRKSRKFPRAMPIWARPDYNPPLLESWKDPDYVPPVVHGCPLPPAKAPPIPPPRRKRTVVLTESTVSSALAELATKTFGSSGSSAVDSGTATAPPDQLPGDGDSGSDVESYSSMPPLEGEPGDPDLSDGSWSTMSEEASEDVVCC

[3] = Resistance ratio of EC90 for NS5A L31I mutant in HCV genotype 1b infected in HuH7 replicon cells to EC90 for NS5A in HCV genotype 1a infected in HuH7 replicon cells; format: cell-based
[4] = Resistance ratio of EC90 for NS5A P32L mutant in HCV genotype 4a infected in HuH7 replicon cells to EC90 for NS5A in HCV genotype 1a infected in HuH7 replicon cells; format: cell-based
[5] = test system: Hepatitis C virus subtype 1a; test: Resistance ratio of EC90 for NS5A R81S mutant in HCV genotype 1a infected in HuH7 replicon cells to EC90 for NS5A in HCV genotype 1a infected in HuH7 replicon cells; format: cell-based
[6] = target: T1, Nonstructural protein 5A (Hepatitis C virus); test: Inhibition of NS5A M28T mutant in HCV genotype 1a infected in HuH7 replicon cells assessed as decrease in viral replication after 3 days by RT-PCR method; format: cell-based; settings: Hepatitis C virus subtype 1a
[7] = target: T1, Nonstructural protein 5A (Hepatitis C virus); test: Inhibition of NS5A A92K mutant in HCV genotype 1b infected in HuH7 replicon cells assessed as decrease in viral replication after 3 days by RT-PCR method; format: cell-based; settings: Hepatitis C virus subtype 1b
[8] = target: T1, Nonstructural protein 5A (Hepatitis C virus); test: Inhibition of NS5A A146S mutant in HCV genotype 2b infected in HuH7 replicon cells assessed as decrease in viral replication after 3 days by RT-PCR method; format: cell-based; settings: Hepatitis C virus subtype 2b
[9] = target: T1, Nonstructural protein 5A (Hepatitis C virus); test: Inhibition of NS5A L31V mutant in HCV genotype 4a infected in HuH7 replicon cells assessed as decrease in viral replication after 3 days by RT-PCR method; format: cell-based; settings: Hepatitis C virus subtype 4a
[10] = target: T1, Nonstructural protein 5A (Hepatitis C virus); test: Inhibition of NS5A R81W mutant in HCV genotype 1a infected in HuH7 replicon cells assessed as decrease in viral replication after 3 days by RT-PCR method; format: cell-based; settings: Hepatitis C virus subtype 1a
[11] = Drug level in Wistar Han rat at 300 mg/kg, po measured at 24 hrs by LC/MS method; format: ADME, organism-based; settings: in vivo, read-out: Drug uptake
Outline: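 Single rising oral dose study in fed male Wistar Han rats, dosed PO in 10% TWEEN at the indicated doses. Plasma was obtained by centrifuging the blood, and compound levels were determined by LC/MS.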

[12] = target: T1, Nonstructural protein 5A (Hepatitis C virus); test: Inhibition of NS5A L31V mutant in HCV genotype 1b infected in HuH7 replicon cells assessed as decrease in viral replication after 3 days by RT-PCR method; format: cell-based; settings: Hepatitis C virus subtype 1b
[13] = target: T1, Nonstructural protein 5A (Hepatitis C virus); test: Inhibition of NS5A Q30R mutant in HCV genotype 1a infected in HuH7 replicon cells assessed as decrease in viral replication after 3 days by RT-PCR method; format: cell-based; settings: Hepatitis C virus subtype 1a
[14] = target: T1, Nonstructural protein 5A (Hepatitis C virus); test: Inhibition of NS5A D168Y mutant in HCV genotype 1b infected in HuH7 replicon cells assessed as decrease in viral replication after 3 days by RT-PCR method; format: cell-based; settings: Hepatitis C virus subtype 1b

Compound: COC(=O)N[C@H](C(=O)N1CCC[C@H]1c1ncc(-c2cc(F)c3c(c2)O[C@@H](c2ccc(C4CC4)s2)n2c-3cc3cc(-c4cnc([C@@H]5CCCN5C(=O)[C@@H](NC(=O)OC)[C@@H]5CCOC(C)(C)C5)[nH]4)ccc32)[nH]1)C(C)C
- EC90 [1]: 2.5 pM
- EC90 [2]: 3200 pM
- Ratio [3]: 5
- Ratio [4]: 1
- Ratio [5]: < 1
- EC90 [6]: 2 pM
- EC90 [7]: 26 pM
- EC90 [8]: 3.4 pM
- EC90 [9]: 7.7 pM
- EC90 [10]: 0.32 pM
- concentration at 24 h [11]: 164 nM
- EC90 [12]: 5.8 pM
- EC90 [13]: 120 pM
- EC90 [14]: 1.8 pM
